pIC50: −log10 of the molar value. The source made the active and inactive calls. No cut-off for these calls is given here.
What was measured:
[1] = target: Insulin receptor (Mus musculus) (UniProt P15208); assay: Inhibition of insulin receptor in mouse NIHIR cells assessed as inhibition of insulin-stimulated IRS1 phosphorylation; format: cell-based
Outline: (§1)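 Cells were preincubated with a range of inhibitor concentrations for 5 min at 37°C, then stimulated for 5 min at 37°C: PDGF 40 ng/ml, insulin 1 μg/ml or EGF 100 ng/ml. Whole-lysate portions went directly to SDS-PAGE and anti-phosphotyrosine immunoblotting, and substrate phosphoproteins were located by position.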

[2] = target: Fibroblast growth factor receptor 1 (Homo sapiens, UniProt P11362); assay: Inhibition of FGFR1K autophosphorylation activity assessed as [32P] incorporation
Chain of Fibroblast growth factor receptor 1 (Homo sapiens, UniProt P11362) (P11362 whole entry): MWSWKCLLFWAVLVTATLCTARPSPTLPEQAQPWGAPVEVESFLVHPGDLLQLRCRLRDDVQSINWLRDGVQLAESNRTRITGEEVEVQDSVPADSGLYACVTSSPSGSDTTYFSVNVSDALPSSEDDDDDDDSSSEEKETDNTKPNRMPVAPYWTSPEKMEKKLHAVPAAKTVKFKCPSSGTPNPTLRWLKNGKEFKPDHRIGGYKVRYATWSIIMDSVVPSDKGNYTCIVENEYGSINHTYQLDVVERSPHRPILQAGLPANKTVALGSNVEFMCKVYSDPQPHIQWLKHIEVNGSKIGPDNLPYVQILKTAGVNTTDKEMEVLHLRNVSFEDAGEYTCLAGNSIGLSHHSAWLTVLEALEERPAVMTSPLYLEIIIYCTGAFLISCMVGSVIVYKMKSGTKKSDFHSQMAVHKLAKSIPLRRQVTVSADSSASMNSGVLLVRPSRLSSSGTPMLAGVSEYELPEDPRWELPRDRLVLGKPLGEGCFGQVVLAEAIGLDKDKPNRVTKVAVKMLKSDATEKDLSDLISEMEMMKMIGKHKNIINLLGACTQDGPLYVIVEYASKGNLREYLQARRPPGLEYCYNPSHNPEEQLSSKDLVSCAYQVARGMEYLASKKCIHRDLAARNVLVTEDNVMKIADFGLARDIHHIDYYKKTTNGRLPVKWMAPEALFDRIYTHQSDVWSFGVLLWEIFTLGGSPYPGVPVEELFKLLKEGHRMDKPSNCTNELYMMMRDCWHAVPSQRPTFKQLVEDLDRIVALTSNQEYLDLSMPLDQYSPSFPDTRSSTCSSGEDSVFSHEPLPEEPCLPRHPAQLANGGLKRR

[3] = target: Fibroblast growth factor receptor 1 (Mus musculus, UniProt P16092); assay: Inhibition of acidic FGF-stimulated FGFR1 tyrosine autophosphorylation in mouse NIH/3T3 cells by immunoblotting; format: cell-based, NIH3T3
Chain of Fibroblast growth factor receptor 1 (Mus musculus, UniProt P16092) (P16092 whole entry): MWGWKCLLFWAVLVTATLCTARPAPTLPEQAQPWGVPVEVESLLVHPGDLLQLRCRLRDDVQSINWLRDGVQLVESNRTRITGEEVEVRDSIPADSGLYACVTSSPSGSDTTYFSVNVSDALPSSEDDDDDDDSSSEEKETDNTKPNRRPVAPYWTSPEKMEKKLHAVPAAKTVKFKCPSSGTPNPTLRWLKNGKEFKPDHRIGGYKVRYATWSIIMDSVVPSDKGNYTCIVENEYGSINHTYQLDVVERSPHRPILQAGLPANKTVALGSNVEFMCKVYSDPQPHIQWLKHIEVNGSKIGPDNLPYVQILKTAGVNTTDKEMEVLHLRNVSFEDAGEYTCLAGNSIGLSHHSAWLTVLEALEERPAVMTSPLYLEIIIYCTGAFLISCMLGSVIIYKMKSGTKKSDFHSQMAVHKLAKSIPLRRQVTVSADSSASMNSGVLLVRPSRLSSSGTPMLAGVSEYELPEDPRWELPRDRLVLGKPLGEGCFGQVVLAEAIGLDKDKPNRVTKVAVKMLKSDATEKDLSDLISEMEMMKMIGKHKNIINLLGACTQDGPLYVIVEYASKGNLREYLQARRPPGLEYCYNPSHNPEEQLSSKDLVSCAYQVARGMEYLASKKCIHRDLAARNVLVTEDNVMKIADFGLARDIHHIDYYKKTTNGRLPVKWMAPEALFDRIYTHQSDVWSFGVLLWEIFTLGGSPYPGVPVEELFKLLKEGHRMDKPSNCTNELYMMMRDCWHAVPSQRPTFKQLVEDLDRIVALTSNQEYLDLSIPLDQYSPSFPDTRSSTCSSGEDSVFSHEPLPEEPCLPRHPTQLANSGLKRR

[4] = test system: NIH3T3; assay: Growth inhibition of mouse NIH/3T3 cells assessed as inhibition of acidic FGF-stimulated [3H]thymidine incorporation; format: functional, cell-based
Outline: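 NIH 3T3 cells, untreated or pretreated with inhibitor at 50 μM, were stimulated with aFGF and then labeled with [3H]thymidine. Thymidine incorporation was measured after 24 hours.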

[5] = target: T1, Platelet-derived growth factor receptor (Mus musculus) (UniProt P05622+P26618); assay: Inhibition of PDGFR in mouse NIH/3T3 cells assessed as inhibition of PDGF-stimulated tyrosine autophosphorylation by immunoblotting; format: cell-based; settings: NIH3T3
Outline: (§2)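 Cells were preincubated with a range of inhibitor concentrations for 5 min at 37°C, then stimulated for 5 min at 37°C (unstimulated controls kept): PDGF 40 ng/ml for PDGFR, insulin 1 μg/ml for insulin receptor, EGF 100 ng/ml for EGFR. Lysates were immunoprecipitated with receptor-specific antibodies, run on SDS-PAGE and immunoblotted with anti-phosphotyrosine.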

[6] = target: T1, Platelet-derived growth factor receptor (Mus musculus); assay: Inhibition of PDGFR in mouse NIH/3T3 cells assessed as inhibition of PDGF-stimulated phospholipase C gamma phosphorylation by immunoblotting; format: cell-based; settings: NIH3T3; outline: as §1
[7] = target: T1, Platelet-derived growth factor receptor (Mus musculus); assay: Inhibition of PDGFR in mouse NIH/3T3 cells assessed as PDGF-stimulated Erk2 activation by immunoblotting; format: cell-based; settings: NIH3T3
[8] = target: Insulin receptor (Mus musculus) (UniProt P15208); assay: Inhibition of insulin-stimulated insulin receptor beta subunit autophosphorylation in mouse NIHIR cells; format: cell-based; outline: as §2
[9] = target: Epidermal growth factor receptor (Mus musculus) (UniProt Q01279); assay: Inhibition of EGF-stimulated EGFR phosphorylation in mouse HER14 cells by immunoblotting; format: cell-based; outline: as §2
Chain of Epidermal growth factor receptor (Mus musculus) (Q01279 whole entry): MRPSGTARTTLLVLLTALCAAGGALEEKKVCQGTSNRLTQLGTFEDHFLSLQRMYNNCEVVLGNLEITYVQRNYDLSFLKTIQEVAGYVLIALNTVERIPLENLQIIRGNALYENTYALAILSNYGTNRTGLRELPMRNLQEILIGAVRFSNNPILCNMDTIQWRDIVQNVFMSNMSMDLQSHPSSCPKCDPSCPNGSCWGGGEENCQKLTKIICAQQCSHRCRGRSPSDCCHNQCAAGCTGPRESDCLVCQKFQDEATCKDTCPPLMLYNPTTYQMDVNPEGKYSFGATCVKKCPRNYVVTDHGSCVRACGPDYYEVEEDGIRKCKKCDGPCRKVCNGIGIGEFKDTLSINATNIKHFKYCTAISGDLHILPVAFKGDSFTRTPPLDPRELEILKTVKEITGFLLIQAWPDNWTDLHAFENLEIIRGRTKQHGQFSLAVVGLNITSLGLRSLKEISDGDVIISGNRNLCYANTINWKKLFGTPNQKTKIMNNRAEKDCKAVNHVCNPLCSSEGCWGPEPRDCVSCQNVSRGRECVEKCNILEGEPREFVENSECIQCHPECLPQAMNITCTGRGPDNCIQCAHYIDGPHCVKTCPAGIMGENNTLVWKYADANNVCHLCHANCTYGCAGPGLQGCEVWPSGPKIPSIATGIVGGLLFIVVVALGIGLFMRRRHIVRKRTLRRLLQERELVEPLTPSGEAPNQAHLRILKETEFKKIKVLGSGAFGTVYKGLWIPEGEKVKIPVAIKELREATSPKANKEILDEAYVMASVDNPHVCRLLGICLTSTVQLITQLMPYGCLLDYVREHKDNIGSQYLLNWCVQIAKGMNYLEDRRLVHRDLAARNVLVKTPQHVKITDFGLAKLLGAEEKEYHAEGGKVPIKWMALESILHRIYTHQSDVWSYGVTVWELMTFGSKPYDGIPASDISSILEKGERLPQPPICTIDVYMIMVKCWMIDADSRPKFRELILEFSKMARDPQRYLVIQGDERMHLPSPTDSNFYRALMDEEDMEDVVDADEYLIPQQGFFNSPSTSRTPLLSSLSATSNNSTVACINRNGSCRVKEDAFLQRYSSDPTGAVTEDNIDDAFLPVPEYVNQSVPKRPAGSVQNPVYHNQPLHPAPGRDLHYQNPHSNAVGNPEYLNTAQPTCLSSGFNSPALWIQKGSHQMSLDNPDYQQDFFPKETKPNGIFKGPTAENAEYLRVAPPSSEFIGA

[10] = target: Epidermal growth factor receptor (Mus musculus) (UniProt Q01279); assay: Inhibition of EGFR in mouse HER14 cells assessed as inhibition of EGF-stimulated Shc phosphorylation by immunoblotting; format: cell-based; outline: as §1
[11] = target: Epidermal growth factor receptor (Mus musculus) (UniProt Q01279); assay: Inhibition of EGFR in mouse HER14 cells assessed as inhibition of EGF-stimulated ERK2 activation by immunoblotting; format: cell-based
[12] = target: Epidermal growth factor receptor (Mus musculus) (UniProt Q01279); assay: Inhibition of EGFR phosphorylation in mouse NIH/3T3 cells at 200 uM; format: cell-based; settings: NIH3T3
[13] = target: Insulin receptor (Mus musculus) (UniProt P15208); assay: Inhibition of insulin receptor tyrosine phosphorylation in mouse NIH3T3 cells; format: cell-based; outline: as §2
[14] = target: T1, Platelet-derived growth factor receptor (Mus musculus); assay: Inhibition of PDGFR tyrosine phosphorylation in mouse NIH3T3 cells; format: cell-based; outline: as §2

Chain of Insulin receptor (Mus musculus) (P15208 28-748 limits assumed): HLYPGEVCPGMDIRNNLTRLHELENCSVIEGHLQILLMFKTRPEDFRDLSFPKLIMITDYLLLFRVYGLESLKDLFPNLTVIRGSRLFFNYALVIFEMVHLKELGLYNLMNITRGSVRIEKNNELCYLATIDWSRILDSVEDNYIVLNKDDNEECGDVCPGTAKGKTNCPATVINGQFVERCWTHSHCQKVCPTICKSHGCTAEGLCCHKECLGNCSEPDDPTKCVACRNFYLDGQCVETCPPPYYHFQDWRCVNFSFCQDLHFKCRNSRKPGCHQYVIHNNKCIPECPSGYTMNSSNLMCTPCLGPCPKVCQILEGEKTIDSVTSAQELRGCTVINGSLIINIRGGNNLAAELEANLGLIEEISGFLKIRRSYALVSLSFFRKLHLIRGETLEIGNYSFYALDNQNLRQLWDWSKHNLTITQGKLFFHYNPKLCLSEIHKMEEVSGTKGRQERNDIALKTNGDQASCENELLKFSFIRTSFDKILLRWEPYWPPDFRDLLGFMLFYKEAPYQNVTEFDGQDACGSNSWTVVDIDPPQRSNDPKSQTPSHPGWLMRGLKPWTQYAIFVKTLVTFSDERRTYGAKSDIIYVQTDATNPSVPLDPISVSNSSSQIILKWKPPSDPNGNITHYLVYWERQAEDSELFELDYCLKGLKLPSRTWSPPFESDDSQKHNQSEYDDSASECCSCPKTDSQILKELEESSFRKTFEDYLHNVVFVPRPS
Chain of Insulin receptor (Mus musculus) (P15208 753-1372 limits assumed): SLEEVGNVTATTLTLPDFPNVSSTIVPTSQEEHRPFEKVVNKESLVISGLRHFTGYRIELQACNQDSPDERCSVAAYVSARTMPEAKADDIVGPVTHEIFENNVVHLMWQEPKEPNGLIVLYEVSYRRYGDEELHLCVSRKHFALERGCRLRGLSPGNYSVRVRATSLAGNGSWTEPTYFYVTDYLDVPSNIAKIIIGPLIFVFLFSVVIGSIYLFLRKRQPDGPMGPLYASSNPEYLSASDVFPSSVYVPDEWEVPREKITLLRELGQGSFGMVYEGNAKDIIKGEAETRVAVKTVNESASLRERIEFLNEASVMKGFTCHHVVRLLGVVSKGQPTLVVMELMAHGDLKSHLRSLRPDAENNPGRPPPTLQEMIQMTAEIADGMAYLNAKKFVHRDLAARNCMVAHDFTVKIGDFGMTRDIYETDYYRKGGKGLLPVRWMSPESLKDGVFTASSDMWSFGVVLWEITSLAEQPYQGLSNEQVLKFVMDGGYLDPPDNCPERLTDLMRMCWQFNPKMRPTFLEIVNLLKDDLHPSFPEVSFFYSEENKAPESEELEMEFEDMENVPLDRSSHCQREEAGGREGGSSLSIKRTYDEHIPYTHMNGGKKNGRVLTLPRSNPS

Activity [1] | pIC50 [2] | pIC50 [3] | Activity [5] | Activity [6] | Activity [7] | Activity [8] | Activity [9] | Activity [10] | Activity [11] | Activity [12] | Activity [13] | Activity [14] | SMILES | Activity [4]
Active | 5.00 | 5.00 | Active | Active | Active | Active | Active | Active | Active | inactive | inactive |  | Cc1c[nH]c(/C=C2\C(=O)Nc3ccccc32)c1CCC(=O)O | Active
Active | 5.00 | 4.70 | Active | Active | Active | Active |  |  |  | inactive | Active | Active | O=CN1CCN(c2ccc(/C=C3\C(=O)Nc4ccccc43)cc2)CC1 | Active
